Legend:
[1] = biological target: Casein kinase II subunit alpha (Homo sapiens, UniProt P68400); experiment: Inhibition of recombinant CK2alpha1
Summary of the method: (§1)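 Purified recombinant kinase, 50 µL reaction. 1 µM [γ-33P]-ATP with substrate; compound added in 10% DMSO. Tested over several concentrations; IC50 in g/mL.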

[2] = biological target: Insulin-like growth factor 1 receptor (Homo sapiens, UniProt P08069); experiment: Inhibition of recombinant IGF1R; summary of the method: as §1
[3] = biological target: T1, NUAK family SNF1-like kinase 1 (Homo sapiens, UniProt O60285); experiment: Inhibition of recombinant ARK5
T1 sequence (O60285 whole entry): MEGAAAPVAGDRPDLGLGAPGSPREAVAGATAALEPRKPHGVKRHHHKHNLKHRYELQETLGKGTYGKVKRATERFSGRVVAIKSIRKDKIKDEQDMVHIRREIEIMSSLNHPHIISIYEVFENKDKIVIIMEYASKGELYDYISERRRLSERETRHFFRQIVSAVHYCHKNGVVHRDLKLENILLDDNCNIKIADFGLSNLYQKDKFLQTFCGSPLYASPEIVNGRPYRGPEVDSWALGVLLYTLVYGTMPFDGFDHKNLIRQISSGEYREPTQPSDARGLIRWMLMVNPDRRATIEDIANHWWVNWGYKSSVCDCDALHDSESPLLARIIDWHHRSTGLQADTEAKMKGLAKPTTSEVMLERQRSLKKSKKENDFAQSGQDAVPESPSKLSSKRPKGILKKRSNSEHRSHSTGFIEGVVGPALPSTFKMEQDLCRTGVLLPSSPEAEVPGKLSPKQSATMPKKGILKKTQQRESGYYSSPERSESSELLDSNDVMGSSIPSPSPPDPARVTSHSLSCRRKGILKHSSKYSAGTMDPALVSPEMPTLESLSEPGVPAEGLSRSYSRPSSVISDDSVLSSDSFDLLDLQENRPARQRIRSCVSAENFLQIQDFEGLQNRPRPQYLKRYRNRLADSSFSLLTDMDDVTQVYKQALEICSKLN

[4] = biological target: T2, Receptor-type tyrosine-protein kinase FLT3 (Homo sapiens, UniProt P36888); experiment: Inhibition of recombinant FLT3; summary of the method: as §1
T2 sequence (P36888 whole entry): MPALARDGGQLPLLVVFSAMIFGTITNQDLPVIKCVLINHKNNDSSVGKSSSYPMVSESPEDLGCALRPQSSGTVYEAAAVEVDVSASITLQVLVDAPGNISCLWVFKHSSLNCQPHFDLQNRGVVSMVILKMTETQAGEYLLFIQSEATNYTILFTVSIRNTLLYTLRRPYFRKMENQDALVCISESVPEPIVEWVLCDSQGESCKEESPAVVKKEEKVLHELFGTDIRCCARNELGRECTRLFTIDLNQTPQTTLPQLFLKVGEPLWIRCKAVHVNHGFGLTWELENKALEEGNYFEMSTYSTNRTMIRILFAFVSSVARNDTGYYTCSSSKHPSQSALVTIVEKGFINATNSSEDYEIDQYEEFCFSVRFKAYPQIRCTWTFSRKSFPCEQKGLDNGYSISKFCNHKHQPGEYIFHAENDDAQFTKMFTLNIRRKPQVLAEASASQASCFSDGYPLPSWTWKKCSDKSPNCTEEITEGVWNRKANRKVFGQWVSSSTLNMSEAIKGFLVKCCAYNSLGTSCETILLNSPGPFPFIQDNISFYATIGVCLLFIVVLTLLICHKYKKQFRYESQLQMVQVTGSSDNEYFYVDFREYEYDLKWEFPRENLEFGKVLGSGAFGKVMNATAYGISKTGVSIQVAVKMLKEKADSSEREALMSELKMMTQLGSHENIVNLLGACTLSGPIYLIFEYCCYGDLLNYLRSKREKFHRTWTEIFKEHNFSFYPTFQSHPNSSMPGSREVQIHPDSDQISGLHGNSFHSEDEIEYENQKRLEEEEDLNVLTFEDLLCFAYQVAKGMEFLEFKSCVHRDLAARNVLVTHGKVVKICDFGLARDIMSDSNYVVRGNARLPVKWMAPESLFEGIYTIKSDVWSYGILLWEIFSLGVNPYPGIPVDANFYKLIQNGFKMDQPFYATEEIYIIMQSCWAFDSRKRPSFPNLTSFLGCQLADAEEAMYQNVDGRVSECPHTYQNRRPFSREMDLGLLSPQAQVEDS

[5] = biological target: T3, Serine/threonine-protein kinase PLK4 (Homo sapiens, UniProt O00444); experiment: Inhibition of recombinant SAK
T3 sequence (O00444 whole entry): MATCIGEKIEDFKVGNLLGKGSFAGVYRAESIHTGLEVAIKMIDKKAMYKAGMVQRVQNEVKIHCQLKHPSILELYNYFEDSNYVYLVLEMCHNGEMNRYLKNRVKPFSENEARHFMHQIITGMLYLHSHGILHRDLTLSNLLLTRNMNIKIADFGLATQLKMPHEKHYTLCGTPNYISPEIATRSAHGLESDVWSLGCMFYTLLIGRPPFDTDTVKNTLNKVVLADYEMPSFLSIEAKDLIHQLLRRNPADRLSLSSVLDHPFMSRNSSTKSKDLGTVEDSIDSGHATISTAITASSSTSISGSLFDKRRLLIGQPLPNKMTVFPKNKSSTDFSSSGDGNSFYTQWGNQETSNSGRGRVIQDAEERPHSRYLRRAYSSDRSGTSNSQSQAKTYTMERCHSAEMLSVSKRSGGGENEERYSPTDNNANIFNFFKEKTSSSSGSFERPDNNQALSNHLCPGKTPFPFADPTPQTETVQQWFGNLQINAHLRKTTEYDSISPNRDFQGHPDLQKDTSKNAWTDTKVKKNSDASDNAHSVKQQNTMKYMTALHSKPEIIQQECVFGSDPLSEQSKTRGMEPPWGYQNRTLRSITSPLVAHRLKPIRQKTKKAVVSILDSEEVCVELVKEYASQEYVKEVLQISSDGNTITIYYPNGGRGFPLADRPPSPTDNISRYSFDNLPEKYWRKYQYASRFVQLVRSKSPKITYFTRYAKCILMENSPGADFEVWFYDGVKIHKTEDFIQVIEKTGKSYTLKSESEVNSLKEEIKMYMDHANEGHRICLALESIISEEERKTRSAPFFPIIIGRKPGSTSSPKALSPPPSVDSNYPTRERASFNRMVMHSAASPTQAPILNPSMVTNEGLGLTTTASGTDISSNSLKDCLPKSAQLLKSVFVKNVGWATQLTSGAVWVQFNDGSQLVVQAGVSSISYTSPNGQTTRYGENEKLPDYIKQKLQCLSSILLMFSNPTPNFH

[6] = biological target: Vascular endothelial growth factor receptor 3 (Homo sapiens, UniProt P35916); experiment: Inhibition of recombinant VEGFR3; summary of the method: as §1
[7] = biological target: Vascular endothelial growth factor receptor 2 (Homo sapiens, UniProt P35968); experiment: Inhibition of recombinant VEGFR2; summary of the method: as §1
[8] = biological target: Receptor tyrosine-protein kinase erbB-2 (Homo sapiens, UniProt P04626); experiment: Inhibition of recombinant ERBB2
[9] = biological target: Platelet-derived growth factor receptor beta (Homo sapiens, UniProt P09619); experiment: Inhibition of recombinant PDGFRbeta
[10] = biological target: RAC-alpha serine/threonine-protein kinase (Homo sapiens, UniProt P31749); experiment: Inhibition of recombinant AKT1; summary of the method: as §1
Focal adhesion kinase 1 = Focal adhesion kinase 1 (Homo sapiens, UniProt Q05397); experiment: Inhibition of recombinant FAK
Ephrin type-B receptor 4 = biological target: T4, Ephrin type-B receptor 4 (Homo sapiens, UniProt P54760); experiment: Inhibition of recombinant EPHB4; summary of the method: as §1
T4 sequence (P54760 whole entry): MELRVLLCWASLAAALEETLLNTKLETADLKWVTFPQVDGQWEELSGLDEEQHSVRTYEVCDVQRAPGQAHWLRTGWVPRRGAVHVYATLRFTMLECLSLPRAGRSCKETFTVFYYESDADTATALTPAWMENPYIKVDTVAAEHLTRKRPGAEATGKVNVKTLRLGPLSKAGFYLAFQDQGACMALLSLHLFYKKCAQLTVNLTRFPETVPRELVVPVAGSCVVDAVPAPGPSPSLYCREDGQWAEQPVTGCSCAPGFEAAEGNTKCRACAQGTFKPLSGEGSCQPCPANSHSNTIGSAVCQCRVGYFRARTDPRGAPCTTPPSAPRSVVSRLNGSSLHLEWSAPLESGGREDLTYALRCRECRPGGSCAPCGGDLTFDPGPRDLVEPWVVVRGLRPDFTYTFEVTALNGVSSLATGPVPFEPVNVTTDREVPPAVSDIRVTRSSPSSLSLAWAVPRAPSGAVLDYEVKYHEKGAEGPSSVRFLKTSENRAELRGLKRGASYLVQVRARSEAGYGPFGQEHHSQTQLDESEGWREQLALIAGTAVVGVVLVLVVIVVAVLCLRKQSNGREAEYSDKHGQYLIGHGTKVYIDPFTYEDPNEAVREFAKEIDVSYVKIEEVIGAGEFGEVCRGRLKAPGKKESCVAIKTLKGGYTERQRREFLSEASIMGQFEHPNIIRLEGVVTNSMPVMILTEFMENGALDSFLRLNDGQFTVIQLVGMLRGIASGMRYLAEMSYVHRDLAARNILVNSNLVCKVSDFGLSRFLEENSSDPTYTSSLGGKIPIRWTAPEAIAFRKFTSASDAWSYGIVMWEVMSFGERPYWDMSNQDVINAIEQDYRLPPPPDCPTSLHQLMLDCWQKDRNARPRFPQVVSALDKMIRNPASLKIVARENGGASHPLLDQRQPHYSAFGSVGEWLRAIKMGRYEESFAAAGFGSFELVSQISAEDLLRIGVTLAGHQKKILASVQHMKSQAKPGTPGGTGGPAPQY

[11] = biological target: Cyclin-dependent kinase 4/G1/S-specific cyclin-D1 (Homo sapiens, UniProt P11802); experiment: Inhibition of recombinant CDK4/CycD1
[12] = biological target: Cyclin-dependent kinase 2 (Homo sapiens, UniProt P24941); experiment: Inhibition of recombinant CDK2/CycA; summary of the method: as §1
[13] = biological target: Serine/threonine-protein kinase PLK1 (Homo sapiens, UniProt P53350); experiment: Inhibition of recombinant PLK1
[14] = biological target: Mitogen-activated protein kinase kinase kinase 8 (Homo sapiens, UniProt P41279); experiment: Inhibition of recombinant COT
Angiopoietin-1 receptor = Angiopoietin-1 receptor (Homo sapiens, UniProt Q02763); experiment: Inhibition of recombinant TIE2
[15] = biological target: Serine/threonine-protein kinase B-raf (Homo sapiens, UniProt P15056, V600E); experiment: Inhibition of recombinant B-RAF-V600E mutant; summary of the method: as §1
Aurora kinase B = Aurora kinase B (Homo sapiens, UniProt Q96GD4); experiment: Inhibition of recombinant Aurora B; summary of the method: as §1
Aurora kinase A = biological target: T5, Aurora kinase A (Homo sapiens, UniProt O14965); experiment: Inhibition of recombinant Aurora A; summary of the method: as §1
T5 sequence (O14965 whole entry): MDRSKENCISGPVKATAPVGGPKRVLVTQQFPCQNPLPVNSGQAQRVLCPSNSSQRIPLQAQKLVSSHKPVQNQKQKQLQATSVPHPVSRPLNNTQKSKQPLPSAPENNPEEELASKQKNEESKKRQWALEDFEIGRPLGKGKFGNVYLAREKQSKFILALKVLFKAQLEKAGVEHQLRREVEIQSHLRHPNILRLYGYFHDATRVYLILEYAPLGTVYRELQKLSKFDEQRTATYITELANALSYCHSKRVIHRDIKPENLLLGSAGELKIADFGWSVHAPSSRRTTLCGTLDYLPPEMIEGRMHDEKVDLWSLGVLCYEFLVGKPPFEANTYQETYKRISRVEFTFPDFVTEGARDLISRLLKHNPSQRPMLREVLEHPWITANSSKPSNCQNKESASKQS

Casein kinase II subunit alpha, sequence (P68400 whole entry): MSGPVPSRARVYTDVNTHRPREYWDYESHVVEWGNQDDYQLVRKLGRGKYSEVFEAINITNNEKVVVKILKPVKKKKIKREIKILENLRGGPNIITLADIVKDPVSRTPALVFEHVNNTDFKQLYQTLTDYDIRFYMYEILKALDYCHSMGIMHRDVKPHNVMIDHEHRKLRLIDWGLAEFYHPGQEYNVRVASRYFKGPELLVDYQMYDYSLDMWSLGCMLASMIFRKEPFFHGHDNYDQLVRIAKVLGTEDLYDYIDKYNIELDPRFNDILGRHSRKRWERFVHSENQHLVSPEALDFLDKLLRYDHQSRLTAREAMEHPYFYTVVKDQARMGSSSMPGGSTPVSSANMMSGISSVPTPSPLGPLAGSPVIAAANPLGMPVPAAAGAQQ
Receptor tyrosine-protein kinase erbB-2, sequence (P04626 whole entry): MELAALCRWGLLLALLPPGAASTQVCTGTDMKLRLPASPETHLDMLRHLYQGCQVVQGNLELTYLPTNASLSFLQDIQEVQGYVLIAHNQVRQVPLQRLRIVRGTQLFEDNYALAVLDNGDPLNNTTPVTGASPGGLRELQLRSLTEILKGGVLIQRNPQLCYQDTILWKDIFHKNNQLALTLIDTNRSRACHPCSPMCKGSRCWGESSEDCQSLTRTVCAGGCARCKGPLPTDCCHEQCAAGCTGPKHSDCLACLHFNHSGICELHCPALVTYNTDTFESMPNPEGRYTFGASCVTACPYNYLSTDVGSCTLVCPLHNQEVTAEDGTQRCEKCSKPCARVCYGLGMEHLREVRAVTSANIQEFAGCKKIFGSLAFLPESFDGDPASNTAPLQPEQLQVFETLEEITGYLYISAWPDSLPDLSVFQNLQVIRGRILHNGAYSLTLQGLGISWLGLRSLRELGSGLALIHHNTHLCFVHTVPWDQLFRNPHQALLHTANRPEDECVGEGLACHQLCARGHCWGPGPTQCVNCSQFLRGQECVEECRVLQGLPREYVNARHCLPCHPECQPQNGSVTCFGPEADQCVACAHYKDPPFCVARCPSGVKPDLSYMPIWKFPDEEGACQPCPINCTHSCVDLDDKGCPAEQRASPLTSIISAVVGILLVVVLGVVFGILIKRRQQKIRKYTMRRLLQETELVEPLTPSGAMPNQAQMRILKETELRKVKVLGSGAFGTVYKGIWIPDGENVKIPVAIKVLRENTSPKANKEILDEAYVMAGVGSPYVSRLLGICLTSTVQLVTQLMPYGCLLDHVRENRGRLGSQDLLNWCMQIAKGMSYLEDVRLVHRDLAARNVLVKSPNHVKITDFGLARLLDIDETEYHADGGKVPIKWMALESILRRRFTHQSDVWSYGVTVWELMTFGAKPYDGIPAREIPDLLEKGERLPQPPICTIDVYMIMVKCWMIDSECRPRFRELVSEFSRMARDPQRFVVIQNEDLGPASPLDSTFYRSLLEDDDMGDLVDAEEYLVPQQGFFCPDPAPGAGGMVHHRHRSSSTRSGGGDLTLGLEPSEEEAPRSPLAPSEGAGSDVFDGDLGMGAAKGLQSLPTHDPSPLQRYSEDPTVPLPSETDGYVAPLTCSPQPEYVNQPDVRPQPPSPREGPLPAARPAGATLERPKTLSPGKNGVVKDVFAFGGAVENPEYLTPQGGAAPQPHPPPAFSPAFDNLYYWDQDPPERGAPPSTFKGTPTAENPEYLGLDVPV
Serine/threonine-protein kinase PLK1, sequence (P53350 whole entry): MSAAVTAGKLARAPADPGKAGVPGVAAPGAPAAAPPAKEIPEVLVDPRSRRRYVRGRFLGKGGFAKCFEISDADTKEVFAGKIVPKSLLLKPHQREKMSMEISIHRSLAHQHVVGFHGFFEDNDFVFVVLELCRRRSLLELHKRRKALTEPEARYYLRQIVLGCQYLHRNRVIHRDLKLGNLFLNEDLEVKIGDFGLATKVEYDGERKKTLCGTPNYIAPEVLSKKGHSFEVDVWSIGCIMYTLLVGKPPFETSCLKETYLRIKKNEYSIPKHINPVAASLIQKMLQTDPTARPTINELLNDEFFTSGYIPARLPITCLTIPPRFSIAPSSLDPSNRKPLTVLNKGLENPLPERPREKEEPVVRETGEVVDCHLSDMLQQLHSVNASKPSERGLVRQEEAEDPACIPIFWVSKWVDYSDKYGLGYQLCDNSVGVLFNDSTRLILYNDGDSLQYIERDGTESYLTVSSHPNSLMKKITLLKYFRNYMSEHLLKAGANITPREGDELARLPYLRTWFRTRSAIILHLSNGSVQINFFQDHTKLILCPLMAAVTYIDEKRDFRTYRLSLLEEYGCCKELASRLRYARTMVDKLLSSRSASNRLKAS
RAC-alpha serine/threonine-protein kinase, sequence (P31749 whole entry): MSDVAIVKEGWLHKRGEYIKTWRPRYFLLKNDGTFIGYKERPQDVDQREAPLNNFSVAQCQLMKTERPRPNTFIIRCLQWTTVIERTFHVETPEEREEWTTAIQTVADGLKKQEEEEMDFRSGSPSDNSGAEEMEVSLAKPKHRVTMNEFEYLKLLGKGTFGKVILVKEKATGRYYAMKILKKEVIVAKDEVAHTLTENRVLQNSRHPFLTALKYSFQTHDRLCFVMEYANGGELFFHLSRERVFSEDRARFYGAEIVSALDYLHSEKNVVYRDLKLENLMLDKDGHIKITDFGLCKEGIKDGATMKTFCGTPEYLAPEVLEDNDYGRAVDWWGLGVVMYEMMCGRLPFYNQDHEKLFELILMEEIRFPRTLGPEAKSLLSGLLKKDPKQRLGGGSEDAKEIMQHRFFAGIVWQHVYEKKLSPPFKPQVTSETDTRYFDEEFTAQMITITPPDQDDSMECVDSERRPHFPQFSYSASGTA
Vascular endothelial growth factor receptor 2, sequence (P35968 whole entry): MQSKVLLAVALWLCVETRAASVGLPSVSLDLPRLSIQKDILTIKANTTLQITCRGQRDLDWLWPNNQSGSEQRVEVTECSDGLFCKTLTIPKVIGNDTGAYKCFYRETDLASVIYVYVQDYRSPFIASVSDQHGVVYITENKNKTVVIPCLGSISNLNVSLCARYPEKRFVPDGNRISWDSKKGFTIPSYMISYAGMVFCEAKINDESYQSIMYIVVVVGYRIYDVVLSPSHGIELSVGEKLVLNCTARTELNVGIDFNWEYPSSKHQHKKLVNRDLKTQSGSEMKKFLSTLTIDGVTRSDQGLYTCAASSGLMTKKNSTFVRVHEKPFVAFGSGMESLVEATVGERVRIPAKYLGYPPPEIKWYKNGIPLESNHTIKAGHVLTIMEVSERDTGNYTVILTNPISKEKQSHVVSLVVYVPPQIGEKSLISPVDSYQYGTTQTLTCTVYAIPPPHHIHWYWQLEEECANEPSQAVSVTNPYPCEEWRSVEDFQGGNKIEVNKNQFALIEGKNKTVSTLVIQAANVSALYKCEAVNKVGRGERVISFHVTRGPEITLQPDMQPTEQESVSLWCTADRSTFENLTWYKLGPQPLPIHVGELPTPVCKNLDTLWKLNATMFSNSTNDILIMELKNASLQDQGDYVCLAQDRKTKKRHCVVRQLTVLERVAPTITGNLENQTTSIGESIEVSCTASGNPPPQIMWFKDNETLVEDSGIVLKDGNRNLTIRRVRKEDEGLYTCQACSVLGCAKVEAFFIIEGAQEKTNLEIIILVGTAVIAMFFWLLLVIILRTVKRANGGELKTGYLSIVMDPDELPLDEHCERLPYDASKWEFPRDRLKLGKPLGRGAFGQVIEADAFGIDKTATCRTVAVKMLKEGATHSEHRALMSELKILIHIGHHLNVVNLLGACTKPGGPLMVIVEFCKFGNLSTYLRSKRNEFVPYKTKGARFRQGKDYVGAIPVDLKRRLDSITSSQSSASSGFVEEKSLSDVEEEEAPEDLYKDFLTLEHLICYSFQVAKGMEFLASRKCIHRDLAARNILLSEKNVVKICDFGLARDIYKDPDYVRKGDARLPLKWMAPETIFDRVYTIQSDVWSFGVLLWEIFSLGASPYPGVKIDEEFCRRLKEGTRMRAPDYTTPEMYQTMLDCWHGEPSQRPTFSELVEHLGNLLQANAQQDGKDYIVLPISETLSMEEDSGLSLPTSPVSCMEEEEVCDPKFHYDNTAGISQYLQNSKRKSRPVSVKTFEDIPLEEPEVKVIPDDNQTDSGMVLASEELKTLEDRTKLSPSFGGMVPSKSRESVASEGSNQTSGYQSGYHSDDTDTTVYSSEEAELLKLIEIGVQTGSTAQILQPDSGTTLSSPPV
Aurora kinase B, sequence (Q96GD4 whole entry): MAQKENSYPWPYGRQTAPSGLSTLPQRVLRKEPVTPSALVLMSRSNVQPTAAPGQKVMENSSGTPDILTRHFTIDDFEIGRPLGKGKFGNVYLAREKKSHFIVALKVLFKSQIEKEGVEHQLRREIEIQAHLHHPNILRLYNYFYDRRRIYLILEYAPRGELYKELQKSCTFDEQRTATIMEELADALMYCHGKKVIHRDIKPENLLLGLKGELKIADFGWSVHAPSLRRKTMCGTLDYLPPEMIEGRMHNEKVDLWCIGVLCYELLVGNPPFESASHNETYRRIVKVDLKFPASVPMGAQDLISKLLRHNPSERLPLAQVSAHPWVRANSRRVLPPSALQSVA
Cyclin-dependent kinase 4/G1/S-specific cyclin-D1, sequence (P11802 whole entry): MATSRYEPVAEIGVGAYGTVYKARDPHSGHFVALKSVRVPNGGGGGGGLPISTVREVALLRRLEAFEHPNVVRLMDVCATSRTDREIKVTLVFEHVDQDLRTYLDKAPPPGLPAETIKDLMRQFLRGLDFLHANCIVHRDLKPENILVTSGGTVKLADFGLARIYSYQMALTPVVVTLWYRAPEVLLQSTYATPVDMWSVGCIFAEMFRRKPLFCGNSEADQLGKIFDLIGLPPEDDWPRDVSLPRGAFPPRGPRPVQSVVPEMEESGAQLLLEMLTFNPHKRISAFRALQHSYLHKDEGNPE
Cyclin-dependent kinase 4/G1/S-specific cyclin-D1, sequence (P24385 whole entry, further chain): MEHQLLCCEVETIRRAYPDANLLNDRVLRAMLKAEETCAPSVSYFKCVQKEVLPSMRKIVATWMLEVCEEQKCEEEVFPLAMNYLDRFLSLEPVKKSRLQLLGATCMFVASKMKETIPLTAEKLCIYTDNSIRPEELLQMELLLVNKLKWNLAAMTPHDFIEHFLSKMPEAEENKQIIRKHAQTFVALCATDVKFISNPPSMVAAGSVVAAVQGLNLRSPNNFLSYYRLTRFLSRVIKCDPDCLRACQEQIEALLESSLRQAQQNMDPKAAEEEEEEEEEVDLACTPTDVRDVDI

IC50 [8] [µM] | IC50 [13] [µM] | SMILES | IC50 [1] [µM] | IC50 [3] [µM] | IC50 [4] [µM] | IC50 [10] [µM] | IC50 [12] [µM] | other results
 |  | COc1cc(O)c2c(=O)oc3cc(O)cc(C)c3c2c1 | > 36.7 |  |  |  |  | 
 |  | COc1cc(O)c2c(=O)oc3c(O)c(O)cc(C)c3c2c1 | > 34.6 | 1.21 | 1.83 |  |  | IC50 [2]: 3.15 µM; IC50 [5]: 2.87 µM; IC50 [6]: 1.35 µM; IC50 [7]: 2.22 µM
> 35.9 | > 35.9 | COc1cc(O)c(C(=O)O)c(C2=C(C)C[C@@H](O)C2=O)c1 [Alternarienonic Acid] | > 35.9 |  |  | > 35.9 | > 35.9 | IC50 [9]: > 35.9 µM; IC50 (Focal adhesion kinase 1): > 35.9 µM; IC50 (Ephrin type-B receptor 4): > 35.9 µM; IC50 [11]: > 35.9 µM; IC50 [14]: > 35.9 µM; IC50 (Angiopoietin-1 receptor): > 35.9 µM
 |  | Cc1cc(O)cc2oc(=O)c3c(O)cc(OS(=O)(=O)O)cc3c12 [Alternariol 5-O-Sulfate] |  | 2.21 | 0.975 | > 29.5 | 2.48 | IC50 [15]: 2.18 µM; IC50 (Aurora kinase B): 0.65 µM; IC50 [5]: 1.12 µM; IC50 (Aurora kinase A): 1.15 µM; IC50 [7]: 2.06 µM
 |  | Cc1cc(O)cc2oc(=O)c3c(O)cc(O)cc3c12 [CHEBI:64983] |  | 3.67 |  | > 38.7 |  | IC50 [9]: 3.44 µM; IC50 (Ephrin type-B receptor 4): > 38.7 µM; IC50 (Aurora kinase A): 2.82 µM
> 36.2 | > 36.2 | Cc1cc(O)c(O)cc1-c1cc(O)cc(O)c1C(=O)O [Desmethylaltenusin] | > 36.2 |  |  | > 36.2 | > 36.2 | 

SMILES | IC50 [8] [µM] | IC50 [13] [µM] | IC50 [1] [µM] | IC50 [3] [µM] | IC50 [4] [µM] | IC50 [10] [µM] | IC50 [12] [µM] | other results
O=C1C[C@H](O)[C@@H]2c3c(ccc(O)c31)-c1ccc(O)c3c1[C@@]2(O)CCC3=O [Altertoxin I] | > 28.3 | > 28.3 | > 28.3 |  | 1.87 | > 28.3 | > 28.3 | IC50 (Aurora kinase B): 2.78 µM

— BindingDB's records for doi:10.1021/np070447m (2008)
